For one experiment, the species on record is Homo sapiens. Briefly: Selectivity ratio of IC50 for FDPS (unknown origin) to IC50 for GGDPS (unknown origin).
The target in experiment [1] is T1, Geranylgeranyl pyrophosphate synthase (Homo sapiens) (UniProt O95749).
T1 sequence (whole entry): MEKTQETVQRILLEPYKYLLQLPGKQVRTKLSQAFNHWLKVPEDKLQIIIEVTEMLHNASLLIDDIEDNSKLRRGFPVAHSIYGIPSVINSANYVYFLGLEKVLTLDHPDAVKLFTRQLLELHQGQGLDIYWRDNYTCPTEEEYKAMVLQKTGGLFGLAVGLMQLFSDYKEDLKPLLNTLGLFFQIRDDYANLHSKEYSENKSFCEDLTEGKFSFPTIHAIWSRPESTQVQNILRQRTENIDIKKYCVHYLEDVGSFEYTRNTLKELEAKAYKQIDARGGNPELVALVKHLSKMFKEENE
Briefly: Inhibition of GGPPs in human RPMI8226 cells assessed as disruption of Rab geranylgeranylation by ELISA. The experiment is classed as cell-based. (In general: ELISA stands for enzyme-linked immunosorbent assay.)

The target in experiment [2] is T1, Geranylgeranyl pyrophosphate synthase (Homo sapiens). Briefly: Inhibition of GGPPs in human RPMI8226 cells assessed as disruption of Rap1a geranylgeranylation measured after 48 hrs by immunoblot analysis. It counts as cell-based. The gist of the method: (§1)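 Whole-cell lysates made in RIPA buffer (0.15 M NaCl, 1% deoxycholate, 0.1% SDS, 1% Triton X-100, 0.05 M Tris HCl) with protease/phosphatase inhibitors; protein by BCA; equal protein run on SDS-PAGE, PVDF transfer, primary antibodies, HRP secondaries, ECL detection of Rap1a with β-tubulin as loading reference.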

Experiment [3] concerns the target T2, Farnesyl pyrophosphate synthase (Homo sapiens, UniProt P14324).
T2 sequence (P14324 whole entry): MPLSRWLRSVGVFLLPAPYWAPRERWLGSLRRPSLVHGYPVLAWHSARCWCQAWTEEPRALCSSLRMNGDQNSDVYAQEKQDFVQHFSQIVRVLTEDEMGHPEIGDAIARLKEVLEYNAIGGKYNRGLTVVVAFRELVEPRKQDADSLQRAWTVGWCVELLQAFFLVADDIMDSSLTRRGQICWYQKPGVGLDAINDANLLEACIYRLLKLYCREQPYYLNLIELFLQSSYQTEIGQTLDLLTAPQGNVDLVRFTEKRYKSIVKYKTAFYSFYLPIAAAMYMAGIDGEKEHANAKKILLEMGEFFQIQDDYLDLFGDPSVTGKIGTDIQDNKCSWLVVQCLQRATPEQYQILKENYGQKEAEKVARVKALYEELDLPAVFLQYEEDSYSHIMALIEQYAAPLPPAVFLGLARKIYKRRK
Briefly: Inhibition of FDPS (unknown origin) using [14C] IPP and GPP as substrate preincubated for 10 mins followed by substrate addition and measured after 30 min by scintillation counting method. The gist of the method: (§2)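 Recombinant enzyme donated by outside labs, assayed by a previously described method; each concentration run in duplicate over multiple concentrations, three independent experiments.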

For experiment [4], the target named is T3, Geranylgeranyl pyrophosphate synthase (Homo sapiens, UniProt O95749).
T3 sequence (O95749 whole entry): T1 sequence (whole entry)
In words: Inhibition of GGDPS (unknown origin) using [14C] IPP and FPP as substrate preincubated for 10 mins followed by substrate addition and measured after 30 min by scintillation counting method. The gist of the method: as §2

The target of experiment [5] is T1, Geranylgeranyl pyrophosphate synthase (Homo sapiens). Briefly: Inhibition of GGPPs in human MM1S cells assessed as disruption of Rap1a geranylgeranylation at 1 to 10 uM after 48 hrs by immunoblot analysis. The experiment is classed as cell-based. A digest of the protocol:
as §1

Experiment [6] has the same target. Briefly: Inhibition of GGPPs in human RPMI8226 cells assessed as disruption of Rap1a geranylgeranylation at 1 to 10 uM after 48 hrs by immunoblot analysis. It counts as cell-based. A digest of the protocol: as §1
(In general: Immunoblotting shows a protein as a band on a membrane.)

Activity calls are given as the source filed them. The rule behind the calls is not given here.

In general, IC50 refers to the concentration at which inhibition is half-maximal. Lower therefore signals greater potency.

With `C/C(=C/CCn1cc(CC(C)(P(=O)(O)O)P(=O)(O)O)nn1)CC/C=C(\C)CO`, in the experiment listed under Homo sapiens, the Ratio IC50 was found to be 121. The MEC in experiment [1] stood at 0.25 µM. Moreover, the inhibition result in experiment [1] and in experiment [2] was “Dose-dependent effect” in each case. Besides, the IC50 in experiment [3] is 81.4 µM; in experiment [4] it was 0.67 µM.
Consider `CC(=CCn1cc(CC(P(=O)(O)O)P(=O)(O)O)nn1)CC/C=C(\C)CO`, for which the Ratio IC50 in the experiment filed under Homo sapiens was determined as 8. The MEC in experiment [1] amounted to 10 µM. Also, the inhibition entry in experiment [1] and in experiment [2] was “Dose-dependent effect” throughout. Besides, the half-inhibitory concentration (IC50) was 91.2 µM in experiment [3] and 11.6 µM in experiment [4]. For the same molecule, the inhibition entry in experiment [5] and in experiment [6] was “Active” each time.

Source of the values: ChEMBL document CHEMBL4304801, “ω-Hydroxy isoprenoid bisphosphonates as linkable GGDPS inhibitors” (Bioorg Med Chem Lett, 2019).
